Data on 2 compounds can be found in ChEMBL document CHEMBL3868590, “Quambalarine B, a Secondary Metabolite from Quambalaria cyanescens with Potential Anticancer Properties” (J Nat Prod, 2016).

By Cmax is commonly meant the highest concentration seen after dosing.

Series [1] deals with REH. Put plainly: Cytostatic activity against eFluor670-labelled human REH cells assessed as live cells at 20 ng/ml measured on day 1 by Hoechst-33258 staining-based FACS analysis (reference value: 89.8%). The format is functional. A general note: In flow cytometry, cells or beads pass a laser one at a time.
Series [2] concerns REH. Nature of the series: Cytostatic activity against eFluor670-labelled human REH cells assessed as live cells at 20 ng/ml measured on day 2 by Hoechst-33258 staining-based FACS analysis (reference value: 90.8%). The format is functional.
In series [3] the test system is NALM-6. Nature of the series: Cytostatic activity against eFluor670-labelled human NALM6 cells assessed as live cells at 5 ng/ml measured on day 5 by Hoechst-33258 staining-based FACS analysis (reference value: 98.6%). The format is functional.
Series [4] relates to Jurkat. Put plainly: Cytostatic activity against eFluor670-labelled human Jurkat cells assessed as live cells at 10 ng/ml measured on day 1 post dose by Hoechst-33258 staining-based FACS analysis (reference value: 98.2%). The format is functional.
In series [5] the test system is Jurkat. Nature of the series: Cytostatic activity against eFluor670-labelled human Jurkat cells assessed as live cells at 10 ng/ml measured on day 3 post dose by Hoechst-33258 staining-based FACS analysis (reference value: 98.3%). The format is functional.
Series [6] relates to Jurkat. Nature of the series: Cytostatic activity against eFluor670-labelled human Jurkat cells assessed as live cells at 10 ng/ml measured on day 5 post dose by Hoechst-33258 staining-based FACS analysis (reference value: 97%). The format is functional.
Series [7] deals with NALM-6. Put plainly: Cytostatic activity against eFluor670-labelled human NALM6 cells assessed as live cells at 5 ng/ml measured immediately after compound addition by Hoechst-33258 staining-based FACS analysis (reference value: 95.8%). The format is functional.
Series [8] relates to Jurkat. Nature of the series: Cytostatic activity against eFluor670-labelled human Jurkat cells assessed as live cells at 10 ng/ml measured on day 2 post dose by Hoechst-33258 staining-based FACS analysis (reference value: 97%). The format is functional.
Series [9] deals with REH. Put plainly: Cytostatic activity against eFluor670-labelled human REH cells assessed as live cells at 20 ng/ml measured immediately after compound addition by Hoechst-33258 staining-based FACS analysis (reference value: 44.1%). The format is functional.
For series [10], the system named is NALM-6. Nature of the series: Cytostatic activity against eFluor670-labelled human NALM6 cells assessed as live cells at 5 ng/ml measured on day 1 by Hoechst-33258 staining-based FACS analysis (reference value: 95.5%). The format is functional.
The test system of series [11] is NALM-6. Nature of the series: Cytostatic activity against eFluor670-labelled human NALM6 cells assessed as live cells at 5 ng/ml measured on day 2 by Hoechst-33258 staining-based FACS analysis (reference value: 97.7%). The format is functional.
The subject of series [12] is REH. Nature of the series: Cytostatic activity against eFluor670-labelled human REH cells assessed as live cells at 20 ng/ml measured on day 4 by Hoechst-33258 staining-based FACS analysis (reference value: 88%). The format is functional.
In series [13] the test system is Jurkat. Put plainly: Cytostatic activity against eFluor670-labelled human Jurkat cells assessed as live cells at 10 ng/ml measured immediately after compound addition by Hoechst-33258 staining-based FACS analysis (reference value: 98.2%). The format is functional.
Series [14] has as its system NALM-6. Nature of the series: Cytostatic activity against eFluor670-labelled human NALM6 cells assessed as live cells at 5 ng/ml measured on day 4 by Hoechst-33258 staining-based FACS analysis (reference value: 98.6%). The format is functional.
Series [15] relates to REH. Put plainly: Cytostatic activity against eFluor670-labelled human REH cells assessed as live cells at 20 ng/ml measured on day 5 by Hoechst-33258 staining-based FACS analysis (reference value: 85.6%). The format is functional.
Series [16] concerns NALM-6. Put plainly: Cytostatic activity against eFluor670-labelled human NALM6 cells assessed as live cells at 5 ng/ml measured on day 3 by Hoechst-33258 staining-based FACS analysis (reference value: 98.6%). The format is functional.
The nature of series [17]: Cytotoxicity against PHA/LPS-stimulated CD3-positive T-lymphocytes in eFluor-670-labeled human PBMC assessed as divided cells at 5 ng/ml administered post 18 hrs of PHA/LPS-stimulation measured after 72 hrs by Hoechst-33258 staining-based FACS analysis (reference value: 24.2%). The format is toxicity. The following applies: t-cell. The method in brief:
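PBMC were labelled with 1 μmol/L CPD, stimulated with PHA (5 μg/mL) plus LPS (1 μg/mL), and seeded at 3 × 10^5 cells/well in 300 μL. Compound was added after 18 h and left for 72 h. Cells were stained with anti-CD3. Unstimulated cells set the CPD+ gate. Proliferation index, division index and % divided were calculated for CPD+CD3+ Hoechst-negative cells.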

Series [18] has as its system Jurkat. Nature of the series: Cytostatic activity against eFluor670-labelled human Jurkat cells assessed as live cells at 10 ng/ml measured on day 4 post dose by Hoechst-33258 staining-based FACS analysis (reference value: 97.3%). The format is functional.
The nature of series [19]: Cmax in human. The format is ADME.

`COc1cccc2c1C(=O)c1c(O)c3c(c(O)c1C2=O)C[C@@](O)(C(=O)CO)C[C@@H]3O[C@H]1C[C@H](N)[C@H](O)[C@H](C)O1` [DOXORUBICIN]: the Activity stood at 73.5% with REH [1]; 26.7% with REH [2]; 87.8% in the series with NALM-6 [3]; 97% with Jurkat [4]; 42.8% in the series with Jurkat [5]; 10.5% with Jurkat [6]. Besides, the Activity is on record as 95.8% with NALM-6 [7]; 78.5% in the series with Jurkat [8]; 44.1% in the series with REH [9]; 95.2% in the series on NALM-6 [10]; 96.5% in the series on NALM-6 [11]; 2.72% in the series with REH [12]. The Activity is on record as 98.2% in the series with Jurkat [13]; 93.8% with NALM-6 [14]; 1.19% in the series on REH [15]; 96.3% in the series with NALM-6 [16]; 18.1% in series [17]; 9.46% in the series with Jurkat [18].
As for `CN(Cc1cnc2nc(N)nc(N)c2n1)c1ccc(C(=O)N[C@@H](CCC(=O)O)C(=O)O)cc1` [METHOTREXATE], the Cmax in series [19] was above 1000 µM.
